Data: ChEMBL document CHEMBL1134307, “trans-4-[4-(Methoxyphenyl)cyclohexyl]-1-arylpiperazines: a new class of potent and selective 5-HT(1A) receptor ligands as conformationally constrained analogues of 4-[3-(5-methoxy-1,2,3,4-tetrahydronaphthalen-1-yl)propyl]-1-arylpiperazines” (J Med Chem, 2001)

Experiments:
[1] = biological target: T1, Alpha-1B adrenergic receptor (Homo sapiens, UniProt P35368); assay: Binding affinity was determined on human cloned alpha-1B adrenergic receptor
T1 sequence (P35368 whole entry): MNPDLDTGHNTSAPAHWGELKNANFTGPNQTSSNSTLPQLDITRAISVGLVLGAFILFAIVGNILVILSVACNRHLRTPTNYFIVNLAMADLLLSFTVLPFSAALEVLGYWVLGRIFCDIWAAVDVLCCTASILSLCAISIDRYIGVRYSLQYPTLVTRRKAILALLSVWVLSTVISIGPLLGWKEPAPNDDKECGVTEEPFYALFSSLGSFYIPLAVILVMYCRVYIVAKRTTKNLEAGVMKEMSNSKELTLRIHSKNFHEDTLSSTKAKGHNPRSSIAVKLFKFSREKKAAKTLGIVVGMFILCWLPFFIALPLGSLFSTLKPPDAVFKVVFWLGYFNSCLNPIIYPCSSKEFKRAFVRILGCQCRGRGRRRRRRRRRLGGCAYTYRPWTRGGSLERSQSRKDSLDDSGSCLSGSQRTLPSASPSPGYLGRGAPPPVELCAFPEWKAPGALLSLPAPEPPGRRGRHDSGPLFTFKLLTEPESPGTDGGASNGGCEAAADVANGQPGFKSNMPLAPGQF
Summary of the method: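 Membranes from CHO cells stably expressing each human α1-adrenoceptor subtype, incubated in 50 mM Tris pH 7.4 with 0.2 nM [3H]prazosin and competing drugs (1 pM–10 µM), 30 min at 25 °C. Nonspecific binding with 10 µM phentolamine. Stopped with ice-cold Tris and filtration through 0.2% PEI-pretreated filters.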

[2] = biological target: T2, 5-hydroxytryptamine receptor 1A (Homo sapiens, UniProt P08908); assay: Binding affinity on human cloned 5-hydroxytryptamine 1A receptor transfected in human cell lines(He La)
T2 sequence (P08908 whole entry): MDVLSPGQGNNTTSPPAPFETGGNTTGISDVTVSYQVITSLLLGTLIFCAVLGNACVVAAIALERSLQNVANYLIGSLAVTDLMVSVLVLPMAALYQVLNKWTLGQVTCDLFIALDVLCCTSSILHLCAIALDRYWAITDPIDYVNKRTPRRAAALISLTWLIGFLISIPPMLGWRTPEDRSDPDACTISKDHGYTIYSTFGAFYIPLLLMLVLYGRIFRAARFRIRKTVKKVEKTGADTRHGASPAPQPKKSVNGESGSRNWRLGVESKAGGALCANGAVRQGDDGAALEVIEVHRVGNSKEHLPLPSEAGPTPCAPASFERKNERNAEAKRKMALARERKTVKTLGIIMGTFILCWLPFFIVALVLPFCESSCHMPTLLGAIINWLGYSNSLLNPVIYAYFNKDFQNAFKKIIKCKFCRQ
Summary of the method: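 HeLa cells stably expressing human 5-HT1A (genomic clone G-21), grown in DMEM with 10% FCS. […] Nonspecific binding with 10 µM 5-HT. Filtration through PEI-pretreated filters.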

[3] = biological target: T3, Adrenergic receptor alpha-1 (Rattus norvegicus, UniProt P15823+P23944+P43140); assay: Binding affinity towards alpha-1 adrenergic receptor in rat cortical membranes; assay type: cell membranes
T3 sequence (P15823 whole entry): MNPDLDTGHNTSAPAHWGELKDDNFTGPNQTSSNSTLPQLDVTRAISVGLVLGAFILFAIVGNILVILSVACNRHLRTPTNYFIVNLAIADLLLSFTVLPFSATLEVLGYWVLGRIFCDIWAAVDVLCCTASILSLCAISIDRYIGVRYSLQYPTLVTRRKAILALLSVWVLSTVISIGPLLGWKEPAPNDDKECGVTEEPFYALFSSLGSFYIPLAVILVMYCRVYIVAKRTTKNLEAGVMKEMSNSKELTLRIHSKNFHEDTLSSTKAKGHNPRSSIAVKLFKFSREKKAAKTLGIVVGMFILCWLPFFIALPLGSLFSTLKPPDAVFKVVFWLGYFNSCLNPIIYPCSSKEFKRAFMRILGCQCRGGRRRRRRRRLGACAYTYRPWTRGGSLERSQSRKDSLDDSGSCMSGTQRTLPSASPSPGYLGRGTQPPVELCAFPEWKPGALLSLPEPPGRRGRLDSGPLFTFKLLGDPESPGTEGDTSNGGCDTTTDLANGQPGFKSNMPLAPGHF
T3 sequence (P23944 whole entry): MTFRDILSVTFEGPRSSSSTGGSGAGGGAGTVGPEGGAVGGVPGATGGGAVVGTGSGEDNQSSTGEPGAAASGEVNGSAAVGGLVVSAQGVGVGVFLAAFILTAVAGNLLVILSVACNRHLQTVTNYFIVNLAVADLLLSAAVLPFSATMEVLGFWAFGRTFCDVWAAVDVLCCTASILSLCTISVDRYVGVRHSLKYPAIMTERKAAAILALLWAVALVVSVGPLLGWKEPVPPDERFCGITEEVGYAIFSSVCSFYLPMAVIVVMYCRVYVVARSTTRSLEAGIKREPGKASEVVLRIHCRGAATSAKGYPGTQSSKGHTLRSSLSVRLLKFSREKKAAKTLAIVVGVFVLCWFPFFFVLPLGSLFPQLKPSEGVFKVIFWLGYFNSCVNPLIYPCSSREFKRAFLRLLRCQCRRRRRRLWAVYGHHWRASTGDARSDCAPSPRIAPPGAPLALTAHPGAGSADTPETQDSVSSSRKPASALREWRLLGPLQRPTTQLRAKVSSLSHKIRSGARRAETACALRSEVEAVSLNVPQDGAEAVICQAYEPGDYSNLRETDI
T3 sequence (P43140 whole entry): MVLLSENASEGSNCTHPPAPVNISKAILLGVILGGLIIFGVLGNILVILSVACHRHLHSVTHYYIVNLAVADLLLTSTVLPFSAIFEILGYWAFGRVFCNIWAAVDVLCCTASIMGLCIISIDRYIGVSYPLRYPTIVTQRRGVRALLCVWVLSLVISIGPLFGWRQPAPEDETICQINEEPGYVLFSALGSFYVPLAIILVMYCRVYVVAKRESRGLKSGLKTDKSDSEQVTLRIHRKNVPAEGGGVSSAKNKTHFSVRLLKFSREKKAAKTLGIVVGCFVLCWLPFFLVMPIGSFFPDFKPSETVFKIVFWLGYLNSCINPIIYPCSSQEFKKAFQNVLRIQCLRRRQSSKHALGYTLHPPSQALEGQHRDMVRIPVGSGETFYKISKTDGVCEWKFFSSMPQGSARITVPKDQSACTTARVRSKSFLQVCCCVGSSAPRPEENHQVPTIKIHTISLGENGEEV

SMILES	Ki [1]	Ki [2]	Ki [3]
COc1cccc(C2CCC(NCCOc3ccccn3)CC2)c1 (stereo in doubt)	332 nM	3.77 nM	> 850 nM
COc1cccc2c1CCCC2CCCNCCOc1ccccn1 (stereo not given)	26.4 nM	0.23 nM	83 nM
COc1cccc2c(CCCNCCOc3ccccn3)cccc12	270 nM	0.86 nM	1300 nM
COc1cccc(C2CCC(N3CCN(c4ccccc4OC)CC3)CC2)c1 (stereo in doubt; trans)	43.3 nM	0.21 nM	312 nM
COc1cccc(C2CCC(N3CCN(c4ccccn4)CC3)CC2)c1 (trans isomer)	53.1 nM	0.2 nM	767 nM

Stronger by Ki [1], values ahead:

Ki [1]	Ki [2]	Ki [3]	SMILES
4.21 nM	3 nM	833 nM	COc1cccc2c(CCCN3CCN(c4ccccn4)CC3)cccc12
7.88 nM		55 nM	COc1cccc2c1CCCC2CCCN1CCN(c2ccccn2)CC1 (stereo not given)
